Each structure is given as a SMILES string. Calls of active or inactive are those of the source. The calls are words filed in the database; no cut-off is given here.

Drawing on ChEMBL document CHEMBL3108762, “Novel pyridazinone inhibitors for vascular adhesion protein-1 (VAP-1): old target-new inhibition mode” (J Med Chem, 2013), this text covers inhibition, IC50 and Kd for three molecules.

Data set [1] deals with T1, Amine oxidase [copper-containing] 3 (Rattus norvegicus) (UniProt O08590).
T1 sequence (whole entry): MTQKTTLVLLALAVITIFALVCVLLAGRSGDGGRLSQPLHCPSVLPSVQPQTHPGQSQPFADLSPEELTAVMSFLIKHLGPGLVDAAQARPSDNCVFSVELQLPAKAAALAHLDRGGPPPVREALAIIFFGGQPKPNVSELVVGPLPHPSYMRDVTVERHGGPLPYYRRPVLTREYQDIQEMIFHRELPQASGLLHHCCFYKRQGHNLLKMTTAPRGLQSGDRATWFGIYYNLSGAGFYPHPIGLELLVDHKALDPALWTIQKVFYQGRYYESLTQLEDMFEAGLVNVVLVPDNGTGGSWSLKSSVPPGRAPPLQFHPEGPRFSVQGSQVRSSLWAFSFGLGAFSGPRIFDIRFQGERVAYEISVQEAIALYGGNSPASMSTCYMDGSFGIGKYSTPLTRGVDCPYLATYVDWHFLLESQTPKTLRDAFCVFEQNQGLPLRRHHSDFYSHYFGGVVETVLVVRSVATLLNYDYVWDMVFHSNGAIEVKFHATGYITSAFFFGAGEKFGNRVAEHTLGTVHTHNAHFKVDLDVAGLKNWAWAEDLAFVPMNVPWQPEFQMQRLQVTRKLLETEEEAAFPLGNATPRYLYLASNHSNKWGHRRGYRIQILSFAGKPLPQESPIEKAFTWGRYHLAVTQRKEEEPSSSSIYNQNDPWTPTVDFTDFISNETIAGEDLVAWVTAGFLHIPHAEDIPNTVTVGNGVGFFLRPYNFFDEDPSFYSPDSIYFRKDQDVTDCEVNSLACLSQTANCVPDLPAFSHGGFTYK
In words: Inhibition of rat VAP-1.

Data set [2] concerns the target T2, MAO-B (Homo sapiens, UniProt P27338).
T2 sequence (P27338 whole entry): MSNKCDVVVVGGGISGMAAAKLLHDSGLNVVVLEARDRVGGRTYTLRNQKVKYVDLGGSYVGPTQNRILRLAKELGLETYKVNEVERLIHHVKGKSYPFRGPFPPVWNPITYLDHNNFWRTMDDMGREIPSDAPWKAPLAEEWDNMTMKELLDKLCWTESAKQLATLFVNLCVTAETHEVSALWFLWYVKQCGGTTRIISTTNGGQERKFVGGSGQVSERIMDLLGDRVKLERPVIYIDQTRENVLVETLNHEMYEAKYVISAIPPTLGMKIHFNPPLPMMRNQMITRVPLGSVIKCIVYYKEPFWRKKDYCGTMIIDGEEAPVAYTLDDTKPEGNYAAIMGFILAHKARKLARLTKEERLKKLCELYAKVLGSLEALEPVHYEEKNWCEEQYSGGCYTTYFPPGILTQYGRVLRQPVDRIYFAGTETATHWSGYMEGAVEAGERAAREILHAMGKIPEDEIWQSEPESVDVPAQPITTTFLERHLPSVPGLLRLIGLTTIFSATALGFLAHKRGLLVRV
In words: Inhibition of human recombinant MAO-B expressed in baculovirus infected BTI insect cells using vanillic acid/tyramine as substrate at 20 uM incubated for 30 mins prior to tyramine addition measured after 1 hr by spectrophotometry. To be noted: probe tyramine (with vanillic acid). The essentials: (§1)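 Peroxidase-coupled colorimetric assay as for VAP-1, with 1 mM vanillic acid in place of 2,4-dichlorophenol and 0.5 mM tyramine (final) as substrate. Conditions: 0.2 M potassium phosphate pH 7.6, 500 μM 4-aminoantipyrine, 4 U/ml HRP, 30 min preincubation at 37 °C, then 1 h at 37 °C; A490 read. Enzymes: purified human MAO-A or MAO-B from baculovirus-infected BTI insect cells, or total MAO-A/B extracted from rat liver mitochondria. Single-concentration percent inhibition.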

Data set [3] is filed under the species Cavia porcellus. In words: Inhibition of guinea pig VAP-1.
The target in data set [4] is T3, Amine oxidase [copper-containing] 3 (Homo sapiens, UniProt Q16853).
T3 sequence (Q16853 whole entry): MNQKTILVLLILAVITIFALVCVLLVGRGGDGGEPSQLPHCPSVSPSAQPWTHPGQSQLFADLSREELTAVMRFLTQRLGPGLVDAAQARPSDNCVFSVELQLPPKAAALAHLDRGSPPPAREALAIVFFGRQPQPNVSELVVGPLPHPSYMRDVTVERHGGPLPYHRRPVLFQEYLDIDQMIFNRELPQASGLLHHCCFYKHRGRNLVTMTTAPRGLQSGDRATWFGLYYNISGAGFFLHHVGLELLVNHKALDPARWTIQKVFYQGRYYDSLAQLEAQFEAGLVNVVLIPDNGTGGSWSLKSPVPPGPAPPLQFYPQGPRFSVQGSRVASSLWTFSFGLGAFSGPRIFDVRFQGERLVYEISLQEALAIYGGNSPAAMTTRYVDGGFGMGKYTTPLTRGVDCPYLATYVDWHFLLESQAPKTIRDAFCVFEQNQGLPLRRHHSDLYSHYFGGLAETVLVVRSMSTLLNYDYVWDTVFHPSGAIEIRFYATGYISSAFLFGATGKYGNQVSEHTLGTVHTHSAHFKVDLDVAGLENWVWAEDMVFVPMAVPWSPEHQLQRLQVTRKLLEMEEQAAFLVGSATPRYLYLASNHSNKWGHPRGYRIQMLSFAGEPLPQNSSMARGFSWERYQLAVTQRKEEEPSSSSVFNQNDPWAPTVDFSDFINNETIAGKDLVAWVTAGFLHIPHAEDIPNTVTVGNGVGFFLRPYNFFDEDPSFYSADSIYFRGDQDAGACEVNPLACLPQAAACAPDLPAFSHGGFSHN
In words: Inhibition of human recombinant VAP-1 transfected in CHO cells using 2,4-dichlorophenol/benzylamine as substrate incubated for 30 mins prior to benzylamine addition measured after 1 hr by spectrophotometry. The class given is cell-based. The essentials: (§2)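 Coupled colorimetric H2O2 assay with lysate of CHO cells stably expressing full-length VAP-1 of the listed species, dosed to give 0.6 A490/h. Conditions: 0.2 M potassium phosphate pH 7.6, 1 mM 2,4-dichlorophenol, 500 μM 4-aminoantipyrine, 4 U/ml HRP, inhibitor 1 nM–50 μM. Preincubated 30 min at 37 °C, then 1 mM benzylamine (final) for 1 h at 37 °C; A490 read, background-corrected, percent inhibition versus control, IC50 fitted; mean of two to six experiments ± SE.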

Data set [5] deals with T4, MAO-A (Homo sapiens, UniProt P21397).
T4 sequence (P21397 whole entry): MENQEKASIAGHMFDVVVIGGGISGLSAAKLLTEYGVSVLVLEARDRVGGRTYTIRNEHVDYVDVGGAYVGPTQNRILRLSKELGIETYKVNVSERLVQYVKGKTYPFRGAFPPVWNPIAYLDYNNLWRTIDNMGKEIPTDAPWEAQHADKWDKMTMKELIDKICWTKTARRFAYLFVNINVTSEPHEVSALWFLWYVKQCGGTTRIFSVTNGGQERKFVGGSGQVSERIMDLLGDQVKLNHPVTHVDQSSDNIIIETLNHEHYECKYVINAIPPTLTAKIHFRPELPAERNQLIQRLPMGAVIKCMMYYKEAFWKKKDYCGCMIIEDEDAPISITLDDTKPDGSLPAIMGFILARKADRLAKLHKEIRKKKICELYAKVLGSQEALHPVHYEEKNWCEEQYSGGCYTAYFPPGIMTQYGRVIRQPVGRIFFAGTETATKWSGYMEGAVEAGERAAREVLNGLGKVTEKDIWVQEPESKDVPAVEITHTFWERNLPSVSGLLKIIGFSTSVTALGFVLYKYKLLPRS
In words: Inhibition of human recombinant MAO-A expressed in baculovirus infected BTI insect cells using vanillic acid/tyramine as substrate at 20 uM incubated for 30 mins prior to tyramine addition measured after 1 hr by spectrophotometry. To be noted: probe tyramine (with vanillic acid). Summed up:
as §1

Data set [6] has as its system Cricetinae. In words: Inhibition of hamster VAP-1.
Data set [7] is filed under the species Rattus norvegicus. Kind of data set: Inhibition of rat liver MAO using vanillic acid/tyramine as substrate at 100 uM incubated for 30 mins prior to tyramine addition measured after 1 hr by spectrophotometry. Summed up:
as §1

Data set [8] deals with T5, Diamine oxidase [copper-containing] (Sus scrofa) (UniProt Q9TRC7).
T5 sequence (whole entry): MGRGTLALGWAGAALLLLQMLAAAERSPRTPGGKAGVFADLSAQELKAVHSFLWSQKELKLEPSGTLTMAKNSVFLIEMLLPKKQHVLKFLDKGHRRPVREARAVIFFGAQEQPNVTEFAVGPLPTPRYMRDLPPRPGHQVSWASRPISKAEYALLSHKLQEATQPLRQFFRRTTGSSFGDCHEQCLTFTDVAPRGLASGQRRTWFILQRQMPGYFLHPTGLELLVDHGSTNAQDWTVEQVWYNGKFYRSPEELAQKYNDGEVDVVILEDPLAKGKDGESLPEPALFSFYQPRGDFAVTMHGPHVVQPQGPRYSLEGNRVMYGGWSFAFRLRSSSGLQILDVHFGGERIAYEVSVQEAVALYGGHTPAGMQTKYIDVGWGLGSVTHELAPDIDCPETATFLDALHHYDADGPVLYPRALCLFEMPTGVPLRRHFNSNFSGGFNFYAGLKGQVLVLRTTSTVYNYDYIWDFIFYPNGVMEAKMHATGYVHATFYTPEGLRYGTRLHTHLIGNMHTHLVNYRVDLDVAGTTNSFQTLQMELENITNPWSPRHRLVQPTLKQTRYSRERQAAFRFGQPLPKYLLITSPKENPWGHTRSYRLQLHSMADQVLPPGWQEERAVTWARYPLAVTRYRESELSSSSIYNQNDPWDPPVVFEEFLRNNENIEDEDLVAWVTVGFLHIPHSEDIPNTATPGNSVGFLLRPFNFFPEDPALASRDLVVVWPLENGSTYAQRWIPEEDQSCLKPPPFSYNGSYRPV
Kind of data set: Inhibition of pig kidney DAO at 50 uM.

Data set [9] deals with T6, Amine oxidase [copper-containing] 3 (Mus musculus) (UniProt O70423).
T6 sequence (whole entry): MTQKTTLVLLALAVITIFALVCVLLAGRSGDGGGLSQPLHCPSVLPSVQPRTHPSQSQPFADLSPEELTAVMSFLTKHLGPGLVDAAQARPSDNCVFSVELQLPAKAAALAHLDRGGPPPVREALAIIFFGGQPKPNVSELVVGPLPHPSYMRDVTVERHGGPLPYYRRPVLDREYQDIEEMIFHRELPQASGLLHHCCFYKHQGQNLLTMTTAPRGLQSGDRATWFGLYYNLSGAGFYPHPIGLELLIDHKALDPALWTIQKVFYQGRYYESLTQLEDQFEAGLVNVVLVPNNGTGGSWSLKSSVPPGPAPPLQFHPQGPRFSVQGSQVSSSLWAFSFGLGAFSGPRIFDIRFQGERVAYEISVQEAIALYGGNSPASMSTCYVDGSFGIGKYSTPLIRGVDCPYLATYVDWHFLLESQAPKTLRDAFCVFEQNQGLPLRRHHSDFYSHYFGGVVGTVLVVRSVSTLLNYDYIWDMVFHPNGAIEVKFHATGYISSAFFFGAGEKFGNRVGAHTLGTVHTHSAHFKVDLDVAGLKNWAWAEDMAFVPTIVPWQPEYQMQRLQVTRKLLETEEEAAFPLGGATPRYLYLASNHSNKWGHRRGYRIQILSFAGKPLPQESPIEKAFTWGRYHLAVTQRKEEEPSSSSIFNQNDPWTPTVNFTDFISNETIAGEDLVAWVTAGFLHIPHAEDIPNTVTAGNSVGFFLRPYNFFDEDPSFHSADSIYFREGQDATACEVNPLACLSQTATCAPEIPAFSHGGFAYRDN
In words: Inhibition of mouse recombinant VAP-1 transfected in CHO cells using 2,4-dichlorophenol/benzylamine as substrate at 1 nM to 50 uM incubated for 30 mins prior to benzylamine addition measured after 1 hr by spectrophotometry. The class given is cell-based. The essentials:
as §2

A short description of data set [10]: Inhibition of cynomolgus monkey recombinant VAP-1 transfected in CHO cells using 2,4-dichlorophenol/benzylamine as substrate incubated for 30 mins prior to benzylamine addition measured after 1 hr by spectrophotometry. The class given is cell-based, Macaca fascicularis. Summed up: as §2
The target in data set [11] is T5, Diamine oxidase [copper-containing] (Sus scrofa). Kind of data set: Inhibition of pig kidney DAO at 100 uM.
In data set [12] the target is T3, Amine oxidase [copper-containing] 3. In words: Binding affinity to human recombinant VAP-1 by surface plasmon resonance analysis. Summed up:
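Surface plasmon resonance binding kinetics: recombinant purified VAP-1 amine-coupled to a CM5 chip after preconcentration in 10 mM Na acetate pH 4.4 with 10 μM CuCl2.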
(In general: SPR reads the build-up and loss of mass on a sensor chip optically.)

What is called inhibition is the percentage by which the read-out fell short of the control. Broadly, the IC50 is the concentration needed to halve the response being measured. Take `CN1CCN(c2ccc(Nc3cc(=O)n(-c4ccc(Cl)cc4)nc3-c3nc[nH]n3)cc2)CC1`: the inhibition entry in data set [1], in data set [3] and in [6] was “inactive” each time. Besides, the inhibition at 1 h, 20 µM in data set [2] turned out to be 1%; in data set [5], 3%. The IC50 amounted to 20 nM in [4] and 26 nM in data set [10]. For the same molecule, the inhibition in data set [7] stood at 18%; in [8] it was 36%; in data set [9], 23%.

As a reminder, the Kd is the free concentration of one partner at which half of the binding sites on the other are occupied at equilibrium, for simple one-to-one binding. Take `CC(C)Nc1cc(=O)n(-c2ccccc2)nc1-c1nc[nH]n1`: the inhibition result in [1], in data set [3] and in data set [6] was “inactive” throughout. Moreover, the inhibition in data set [11] was determined as 30%; in [7] it was 8%; in [9] it was 10%. Besides, the Kd in data set [12] came to 200 nM. In addition, the IC50 in data set [4] is 290 nM; in data set [10] it was 250 nM.

Consider `O=c1cc(NC2CCCCC2)c(-c2nc[nH]n2)nn1-c1ccccc1`, for which the inhibition result in [1], in data set [3] and in data set [6] was “inactive” each time. The inhibition in data set [11] came to 40%; in data set [7], 3%; in data set [9] it was 24%. The inhibition at 1 h, 20 µM in data set [2] stood at 13%; in data set [5], 4%. In data set [12], the Kd was determined as 170 nM. Moreover, the IC50 in data set [4] was 71 nM; in [10], 130 nM.
